KCNK3 inh: human KCNK3 channel inhibition, primary screen | B-score at 10 µM | AID 602410 | O14649 | 340,000 compounds, 0.84% hits | CHO-KCNK3 thallium flux, FluxOR fluorescence; stronger effect = lower value;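 active = B-score under library mean minus 4 SD, starting fluorescence ratio at most library mean plus 5 SD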;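 also: more negative B-score means stronger inhibition of thallium flux through KCNK3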
hERG rescue: hERG (human) protection from proarrhythmic block; 310,000 compounds, 0.51% hits; AID 1511; Q12809; CHO-hERG, FluxOR thallium flux, dofetilide IC70 present; activation (rescue from dofetilide block), less the hit threshold, % at 10 µM;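 active = activation above the mean of controls blocked by dofetilide plus 5 SD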;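 also: thallium influx through hERG after potassium depolarization seen as dye fluorescence rise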
Target sequence (Q12809 whole entry, looked up): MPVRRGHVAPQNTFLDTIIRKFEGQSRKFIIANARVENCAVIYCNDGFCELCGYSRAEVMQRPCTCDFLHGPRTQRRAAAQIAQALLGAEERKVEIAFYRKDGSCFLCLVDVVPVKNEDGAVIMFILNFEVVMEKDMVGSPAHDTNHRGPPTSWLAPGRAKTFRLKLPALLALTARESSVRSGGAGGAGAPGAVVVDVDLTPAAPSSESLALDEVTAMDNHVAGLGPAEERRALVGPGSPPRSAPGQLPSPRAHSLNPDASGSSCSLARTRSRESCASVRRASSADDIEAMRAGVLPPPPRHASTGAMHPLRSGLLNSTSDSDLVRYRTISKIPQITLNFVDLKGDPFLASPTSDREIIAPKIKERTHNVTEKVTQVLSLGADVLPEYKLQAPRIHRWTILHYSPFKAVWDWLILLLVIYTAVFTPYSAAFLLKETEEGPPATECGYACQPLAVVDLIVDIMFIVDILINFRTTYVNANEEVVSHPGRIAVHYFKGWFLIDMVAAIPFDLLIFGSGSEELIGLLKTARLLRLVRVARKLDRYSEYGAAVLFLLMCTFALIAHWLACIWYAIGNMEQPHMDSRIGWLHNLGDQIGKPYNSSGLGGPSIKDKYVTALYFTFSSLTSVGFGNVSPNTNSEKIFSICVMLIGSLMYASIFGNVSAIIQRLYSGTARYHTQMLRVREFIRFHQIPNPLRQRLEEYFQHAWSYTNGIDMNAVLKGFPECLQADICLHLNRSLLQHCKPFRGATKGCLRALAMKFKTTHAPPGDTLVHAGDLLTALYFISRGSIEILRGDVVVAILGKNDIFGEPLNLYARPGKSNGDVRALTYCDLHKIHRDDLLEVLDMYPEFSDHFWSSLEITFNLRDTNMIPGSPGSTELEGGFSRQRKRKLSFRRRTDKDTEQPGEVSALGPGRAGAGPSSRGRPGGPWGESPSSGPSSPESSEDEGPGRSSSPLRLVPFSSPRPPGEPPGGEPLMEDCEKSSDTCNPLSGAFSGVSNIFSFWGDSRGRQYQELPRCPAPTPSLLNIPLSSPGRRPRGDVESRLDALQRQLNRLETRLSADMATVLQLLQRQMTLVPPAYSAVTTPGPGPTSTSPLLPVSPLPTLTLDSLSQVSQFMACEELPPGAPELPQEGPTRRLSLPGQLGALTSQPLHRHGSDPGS
KCNQ1 inh: blocks the human KCNQ1 potassium channel; P51787; CHO-K1 KCNQ1, FluxOR thallium flux fluorescence; stronger effect = higher value; B-score at 10 µM; 310,000 compounds, 1.3% hits;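 active = compounds whose thallium flux B-score, printed positive for inhibition, exceeds three library SD while starting fluorescence stays within three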;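 also: channel opened by potassium depolarization with thallium stimulus after 20 min compound exposure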
KCC2 mod: KCC2 (human) Cl- transport modulation; KCC2 cells, thallium flux FluoZin-2 fluorescence; B-score of Tl+ flux slope (higher = more flux/activation; lower = inhibition) at 10 µM; Q9H2X9; 190,000 compounds, 2.2% hits; AID 1456;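 active = thallium flux slope and its plate-corrected score both differing from the plate sample mean at a set confidence after two filtering rounds, in either direction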;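 also: slope of fluorescence scaled to starting intensity during 10 to 20 s after thallium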
KCNQ1 pot: potentiates or activates the human KCNQ1 potassium channel; CHO-K1 KCNQ1, thallium flux FluxOR fluorescence; stronger effect = higher value; P51787; AID 2648; B-score at 10 µM; 310,000 compounds, 0.35% hits;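 active = fluorescence ratio B-score, a plate-corrected score, at least three library SD, with initial intensity B-score within 5 SD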
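Medium – assay buffer, equal DMSO in all wells · Material – CHO-K1 cell line with stable KCNQ1 potassium channel expression · Signal – kinetic FluxOR thallium fluorescence, 10-s 1-Hz baseline, 110-s post-stimulus read · Compound – single concentration per compound, DMSO matched to controls · Schedule – 37 °C overnight plating, 90-min dark dye load, 20-min compound pretreatment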
KCNK9 block: inhibitors of human KCNK9 two-pore domain potassium channel; Q9NPC2; HEK293 KCNK9, FluxOR thallium flux fluorescence; stronger effect = lower value; B-score at 10 µM; 310,000 compounds, 1.2% hits; AID 488922;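 active = ratio B-score over 3 SD below the library mean, with starting fluorescence within 5 SD of its mean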;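 also: negative B-score means less thallium flux so channel inhibition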
KCNK9 block conf: human KCNK9 inhibitor confirmation. inhibition, % at 10 µM. HEK293 KCNK9 cells, FluxOR thallium flux fluorescence. shares compounds with KCNK9 block. 4,900 compounds, 43% hits;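 active = thallium signal inhibited by more than 5 SD of the compound-free buffer control wells, on both duplicate plates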
Kir21 sel: tests whether KCNK9 modulators also affect mouse Kir2.1; shares compounds with KCNK9 block; Kir2.1 cells, FluxOR thallium flux fluorescence; inhibition, % at 10 µM; 4,900 compounds, 4% hits;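 active = thallium signal drop more than 5 SD beyond the mean of the no-compound control wells, seen in both duplicate plates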;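 also: signal is fluorescence rise after thallium addition divided by baseline fluorescence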
HEK293 Tl ctr: second counter-screen for KCNK9 modulators: effect in non-induced cells; shares compounds with KCNK9 block; non-induced KCNK9-HEK293, FluxOR thallium flux; inhibition, % at 10 µM; 4,900 compounds, 40% hits;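 active = thallium signal drop beyond 5 SD of the untreated control mean, on both duplicate plates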
A number is an active result; – = inactive; · = not tested or not shown. Hits are enriched below; roughly 4.1% of the tested compounds scored in any of these assays.

SMILES | KCNK3 inh | hERG rescue | KCNQ1 inh | KCC2 mod | KCNQ1 pot | KCNK9 block | KCNK9 block conf | Kir21 sel | HEK293 Tl ctr
COc1cc(CN2CCN(c3cc(C)ccc3C)CC2)cc([N+](=O)[O-])c1O | · | – | – | – | – | – | – | – | –
CCCOc1ccc(C(=O)C(c2ccccc2)N2CCOCC2)cc1 (stereo not drawn) | – | – | – | – | – | – | · | · | ·
COc1ccccc1N1CCN(/N=C/C=C/c2ccccc2[N+](=O)[O-])CC1 | – | – | – | – | – | – | – | – | –
COc1ccccc1/C=C/C=N/N1CCN(Cc2ccc(Cl)cc2)CC1 | – | – | – | – | – | – | – | – | –
C=CCn1cnc2scc(-c3ccc(C)c(C)c3)c2c1=O | – | – | – | – | – | – | – | – | –
CCOc1cc(/C=C2/C(=N)N3C(=NC2=O)SN=C3S(C)(=O)=O)ccc1OS(=O)(=O)c1ccccc1 | – | – | – | · | – | – | – | – | –
Cn1cc(S(=O)(=O)N2CCN(c3ccccc3)CC2)c(=O)n(C)c1=O | – | – | – | – | – | – | · | · | ·
CCCOC(=O)Cn1cnc2scc(-c3ccc(C)cc3)c2c1=O | – | – | – | · | – | – | – | – | –
COc1ccc(OCC(=O)OCC(=O)Nc2ccc3[nH]c(=O)[nH]c3c2)cc1 | – | · | · | · | · | · | · | · | ·
CCc1ccc(N=C2NC(=O)/C(=C/c3cc(OC)c(O)c(OC)c3)S2)cc1 | – | – | – | · | – | -8.8 | – | – | 34%
CC[C@]12c3[nH]c4ccc(Cl)cc4c3CCN1C(=O)[C@@H](CC(=O)NC/C=C(\C)CCC=C(C)C)C[C@@H]2C(=O)N1CCN(C(=O)C2CC2)CC1 | – | · | · | · | · | · | · | · | ·
C=CCC1NS(=O)(=O)OC(CCc2ccccc2)C1O (stereo not drawn) | – | – | – | · | – | – | · | · | ·
O=C(OCc1ccccc1)c1ccc(NCc2cc(O)ccc2O)cc1 | – | · | · | · | · | · | · | · | ·
CCOc1ccc(NC(=O)CN(C)C(=O)c2cn3ccccc3n2)cc1OCC | – | – | – | · | – | – | · | · | ·
Cc1cccc(OCCOC(=O)C2CCN(S(=O)(=O)c3ccc(C)c(C)c3)CC2)c1 | – | – | – | · | – | – | – | – | –
O=[N+]([O-])c1ccc(-[n+]2nc(-c3ccccc3)nn2-c2ccccc2)cc1 | – | – | – | · | – | – | · | · | ·
Cc1csc2nc(CSc3nncn3-c3ccccc3)c(Br)n12 | – | – | – | – | – | – | · | · | ·
N#Cc1ccc(COC(=O)CCc2c[nH]c3ccccc23)cc1 | – | – | – | · | – | – | · | · | ·
CCN1CCN(C(=O)CS(=O)Cc2nc(-c3cccc(C)c3)oc2C)CC1 (stereo not drawn) | – | – | – | · | – | – | · | · | ·
Nn1c(SCC(=O)Nc2ccc(Oc3ccccc3)cc2)nnc1C1CC1 | – | – | – | – | – | – | – | – | –
CCOc1ccc(OCc2ccc(C(=O)N3CCOCC3)cc2)cc1 | – | – | – | – | – | – | · | · | ·
COc1ccc(S(=O)(=O)Nc2cccc(S(=O)(=O)N3CCCCCC3)c2)cc1 | – | – | – | – | – | -8.17 | 41.5% | – | 28.0%
CCOC(=O)COc1nc(-c2ccc(C)cc2)cc(-c2ccco2)c1C#N | – | – | – | – | – | – | · | · | ·
Cc1ccc(N(Cc2ccc([N+](=O)[O-])cc2)C(=O)c2ccco2)cc1C | – | – | – | – | – | -13 | 56% | – | 42%
Cc1[nH]c2ccccc2c1/C=N/NC(=O)c1cc(-c2cccs2)[nH]n1 | – | – | – | – | – | -10 | – | – | –
CN(C)S(=O)(=O)c1ccc(N2CCCC2)c(C(=O)NCC2COc3ccccc3O2)c1 (stereo not drawn) | – | – | – | · | – | – | – | – | –
